# Assay outcomes deposited in PubChem BioAssay by Sanford-Burnham Center for Chemical Genomics.
# PMI act hi M6P = activators of human phosphomannose isomerase at near-saturating mannose 6-phosphate. 190,000 tested, 0.34% active. activation factor at 20 µM. coupled PMI enzyme assay, resazurin fluorescence, 20 min; active compounds read high; 1 = untreated enzyme, 0 = substrate-free blank. P34949;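 active means activation factor of 2 or more at 20 µM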
# Target sequence (P34949 whole entry, looked up): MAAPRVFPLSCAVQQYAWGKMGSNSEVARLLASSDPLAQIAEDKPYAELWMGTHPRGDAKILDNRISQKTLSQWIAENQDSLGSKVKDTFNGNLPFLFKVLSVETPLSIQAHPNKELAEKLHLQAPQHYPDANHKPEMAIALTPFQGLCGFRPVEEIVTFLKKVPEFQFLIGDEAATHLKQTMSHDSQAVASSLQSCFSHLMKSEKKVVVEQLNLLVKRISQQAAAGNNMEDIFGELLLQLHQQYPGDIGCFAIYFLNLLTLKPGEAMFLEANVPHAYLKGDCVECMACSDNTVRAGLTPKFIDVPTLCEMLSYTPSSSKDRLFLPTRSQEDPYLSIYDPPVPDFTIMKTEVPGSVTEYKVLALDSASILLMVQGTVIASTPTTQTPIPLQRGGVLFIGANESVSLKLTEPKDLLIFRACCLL
#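 Material: human phosphomannose isomerase with PGI, G6PDH, diaphorase coupling enzymes. Quantity: 15 ng/mL PMI. Medium: HEPES pH 7.4 buffer with MgCl2 and Tween-20. Reagent: Near-saturating mannose-6-phosphate, 1.0 mM. Compound: 20 µM single dose. Times: enzyme reaction with compound 20 min at room temperature. Detection: resorufin fluorescence at Ex 544/Em 590 nm.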
# Diaph act CS = activates diaphorase or chemically reduces, flagging diaphorase assay artifacts; Diaphorase/resazurin coupled assay, resorufin fluorescence, 16 min; active compounds read high; 1 = vehicle wells, 0 = NADH-free wells; 190,000 tested, 0.005% active; activation factor at 20 µM; AID 1229;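 active means diaphorase activity raised at least twofold by the compound at 20 µM; inactive means activation factor below 2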
#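 test system = bacterial diaphorase enzyme (C. kluyveri) | quantity = enzyme 0.07 U/mL final | reagent = NADH substrate 0.114 mM plus resazurin dye 0.1 mM, final | incubation = 16 min enzyme reaction, ambient temperature | buffer or medium = HEPES pH 7.4 buffer with MgCl2 and Tween 20 | signal = fluorescence of resorufin, 544 nm excitation, 590 nm emission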
# Diaphorase inh = inhibits diaphorase or chemically oxidizes, flagging diaphorase assay artifacts; diaphorase resazurin-to-resorufin fluorescence, NADH, 16 min; bacterial (C. kluyveri) enzyme, not human; inhibition, % at 20 µM; 190,000 tested, 0.69% active;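 active means primary screen inhibition at 20 µM above a set limit, cut at about 50% in these data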;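 further: plate controls were DMSO with full reaction for no effect and wells lacking NADH for full effect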
#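 Detection: fluorescence of resorufin formed from resazurin, Ex 544/Em 590 nm; test system: Clostridium kluyveri diaphorase enzyme; amount: 0.14 U/mL diaphorase, enzyme working solution; times: 16-min room-temperature incubation before reading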
# G6PDH CS = inhibits Leuconostoc G6PDH, flagging false hits in G6PDH-based assays | Purified L. mesenteroides G6PDH, diaphorase/resazurin coupled fluorescence, 45 min | inhibition, % at 5 µM | 200,000 tested, 0.12% active | AID 1020; in the data active means inhibition above about 50%
# PMI act = phosphomannose isomerase (human) activation. P34949. purified human PMI, coupled resazurin fluorescence, 20 min; active compounds read high; 1 = vehicle control, 0 substrate-free wells. activation factor at 20 µM. 190,000 tested, 0.005% active. AID 1214;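 active means activation factor of 2 or more at 20 µM, relative to plate controls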
# Starred values were filed as active, the others as inactive. This is a sample that favours compounds with a hit; in the whole collection about 1.1% have one here.
SMILES,PMI act hi M6P,Diaph act CS,Diaphorase inh,G6PDH CS,PMI act
Cc1ccc2c(c1)CC1(CN2C)C(=O)NC(=O)N(CCc2ccccc2)C1=O (stereo not drawn),2.1*,0.9,6.3,7.0,1.8
COc1cc2c(cc1OC)-c1c(OC)c(OC)c(OC)c3ccnc(c13)C2=O,0.5,0.5,54.6*,18.9,0.8
COc1ccc(/C=N/N=C(/N)N[N+](=O)[O-])c(OC)c1,1,0.8,23.4,1.1,1
Cc1cc2c(C(C)C)c(O)c(O)c(C=O)c2c(O)c1-c1c(C)cc2c(C(C)C)c(O)c(O)c(C=O)c2c1O,0.5,0.4,64.3*,27.7,0.7
CCCC(=O)c1c(O)[nH]c(=O)[nH]c1=O,1.1,0.9,6.5,-7.5,1
O=C(c1ccc(-c2ccccc2)c(F)c1)C1CCCN(CCO)C1 (stereo not drawn),1,1,-0.8,8.0,1
O=C1CCN(C(=O)C(Cl)Cl)N1,1,0.9,11.1,-6.5,1.1
COc1cc(CC2(CCc3ccncc3)C(=O)NC(=O)NC2=O)cc(OC)c1OC,0.9,0.8,15.1,6.5,0.9
N/C(=N\N=C/c1ccc(-c2ccc(O)c(C(=O)O)c2)o1)N[N+](=O)[O-],0.6,0.4,56.7*,3.2,0.7
O=C1NC(=O)C2(Cc3ccccc3N3CCCC32)C(=O)N1c1cccc(Cl)c1 (stereo not drawn),1.6,1,4.2,4.5,1.6
Cc1ccc(N2C(=O)NC(=O)C3(Cc4ccccc4N4CCN(c5ccccc5)CC43)C2=O)cc1 (stereo not drawn),2.2*,0.9,11.4,3.8,1.6
CN(C)c1ccc(C=C2C(=O)NC(=S)NC2=O)cc1[N+](=O)[O-],2.1*,0.9,14.0,10.4,1.5
Cn1cnc([N+](=O)[O-])c1Sc1ccc([N+](=O)[O-])cc1,2*,1.1,-9.8,-2.4,1.4
COc1cccc(/C=C2\N=C(c3cncc(Br)c3)OC2=O)c1,0.9,0.9,8.2,10.0,0.9
Cn1cc2c([N+](=O)[O-])cc([N+](=O)[O-])cc2n1,0.6,0.7,27.5,17.2,1
CCCCCc1nc2ccccc2c(=O)n1-c1ccccc1[N+](=O)[O-],0.9,0.8,24.9,8.1,0.9
O=C(NC1(C(F)(F)F)Oc2ccc(Cl)cc2O1)N1CCC2(CC1)OCCO2 (stereo not drawn),0.3,0.5,52.1*,43.6,0.2
CCOC(=O)c1c(/N=C/C2C(=O)NC(=S)NC2=O)sc2c1CCC2,2.1*,0.8,17.8,-4.6,1.6
C[C@@]1(CO)[C@H](O)CC[C@@]2(C)[C@H]1CC[C@H]1C[C@@H]3C[C@@]12CC[C@]3(O)CO,1.1,1,2.2,53.5*,1.1
Cc1nc2ccccc2c(=O)n1-c1ccc(Cl)cc1[N+](=O)[O-],1,0.2,76.7*,8.3,1
COc1ccc(CCNC(=O)c2c(N)n(CCN3CCOCC3)c3nc4ccccc4nc23)cc1,1.1,0.4,58.6*,-36.6,1
CCCCS(=O)(=O)N1CCN(C(=N)N[N+](=O)[O-])CC1,1,1,3.7,-6.5,1.1
CCOC(=O)C(NC(C)=O)C(OC(C)=O)c1cccc(N(CCCl)CCCl)c1 (stereo not drawn),2*,0.9,5.0,2.6,1.6
